The IC50 is the concentration that inhibits the measured activity by half.

In assay [1] the test system is RAW264.7. Briefly: Antiinflammatory activity in mouse RAW264.7 cells assessed as inhibition of LPS-stimulated COX2 expression at 10 uM after 16 hrs by Western blot analysis relative to control. Type of assay: functional. In outline: (§1)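 LPS-stimulated RAW 264.7 macrophages were treated with each compound at 10 µM. iNOS and COX-2 protein levels were measured by immunoblot, with β-actin also probed. Band intensity was expressed relative to the LPS-alone group, set at 100%. Data are mean ± SEM (n = 5), and significance versus LPS alone was set at P < 0.05. CAPE at 10 µM served as positive control.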
On the technique in general: In western blotting, separated proteins are transferred to a membrane and probed.

The test system of assay [2] is Salmonella enterica. Description: Antibacterial activity against Salmonella enteritidis ATCC 13076 at 100 ug/ml after 24 hrs. Type of assay: functional, organism-based. Particulars: Salmonella enterica subsp. enterica serovar Enteritidis.
In assay [3] the test system is Klebsiella aerogenes. Briefly: Antibacterial activity against Enterobacter aerogenes ATCC 13048 at 100 ug/ml after 24 hrs. It is filed as functional, organism-based.
The test system of assay [4] is P388. Description: Cytotoxicity against mouse P388 cells after 2 days by MTT assay. It is filed as functional. Particulars: for EC50: P388, 48 h, read-out: ED50 (the source's name). In outline:
(§2)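 The value reported is the ED50 against each tumour cell line. Mithramycin was run as positive control.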
A general note: Tetrazolium assays rely on reduction of a dye to a coloured formazan, in cell work by metabolically active cells.

Assay [5] concerns RAW264.7. Briefly: Antiinflammatory activity in mouse RAW264.7 cells assessed as inhibition of LPS-stimulated iNOS expression at 10 uM after 16 hrs by Western blot analysis relative to control. Type of assay: functional. In outline: as §1
The test system of assay [6] is HT-29. Briefly: Cytotoxicity against human HT-29 cells after 2 days by MTT assay. Type of assay: functional. In outline: as §2
The subject of assay [7] is A549. Description: Cytotoxicity against human A549 cells after 2 days by MTT assay. It is filed as functional. Summed up:
as §2

The test system of assay [8] is Shigella sonnei. Description: Antibacterial activity against Shigella sonnei ATCC 11060 at 100 ug/ml after 24 hrs. Type of assay: functional, organism-based.
Assay [9] relates to Yersinia enterocolitica. Briefly: Antibacterial activity against Yersinia enterocolitica ATCC 23715 at 100 ug/ml after 24 hrs. Type of assay: functional, organism-based.
The subject of assay [10] is Serratia marcescens. Description: Antibacterial activity against Serratia marcescens ATCC 25419 at 100 ug/ml after 24 hrs. Type of assay: functional, organism-based.
The subject of assay [11] is Human betaherpesvirus 5. Briefly: Antiviral activity against HCMV assessed as protection from virus-induced cytopathogenicity after 7 days by coulter counter. The settings on record: Human betaherpesvirus 5, 168 h. It is filed as functional, organism-based.

Activity calls are given as the source filed them. The calls are words filed in the database; no cut-off is given here.

For `C=C1CC[C@H](C)/C(C)=C\[C@H]2[C@H]1CC[C@]2(C)O`, the inhibition result in assay [1] and in assay [5] was “inactive” each time. Also, the outcome in assay [2], in assay [3], in assay [4], in assay [6], in assay [7] and in assay [8] was inactive. The result in assay [9] and in assay [10] was inactive.

Consider `CC1(C)CC(O)C[C@@]2(C)OC(=O)C=C12` (stereo partly specified), for which the inhibition result in assay [1] and in assay [5] was “inactive” throughout. For the same molecule, the result in [2], in assay [3], in [4], in assay [6], in assay [7] and in assay [8] was inactive. The result in [9] and in [10] was inactive.

For the molecule `C=CC(=C)C(CCC(C)Cc1cc(C(=O)OC)co1)OC(C)=O` (stereo unspecified), the inhibition entry in assay [1] and in assay [5] was “inactive” each time. The result in assay [2], in assay [3], in assay [4], in assay [6], in assay [7] and in assay [8] was inactive. Moreover, the result in [9] and in [10] was inactive.

Consider `C=C/C(C)=C/CCC(C)Cc1cc(C(=O)O)co1` (stereo unspecified), for which the inhibition entry in [1] and in [5] was “inactive” each time. For the same molecule, the result in [2], in assay [3], in assay [4], in assay [6], in assay [7] and in assay [8] was inactive. For the same molecule, the outcome in assay [9] and in [10] was inactive.

As to `CC1=CC(=O)C(C/C=C(\C)CC/C=C(\C)Cc2cc(C)co2)=CC1=O`, the result in assay [2], in assay [3], in assay [4], in [6], in [7] and in [8] was inactive. The result in [9] and in [10] was inactive. The IC50 in assay [11] amounted to 5.9 µM.

On to `CO[C@](C)(CC/C=C(\C)Cc1cc(C)co1)[C@@H]1Cc2cc(O)c(C)cc2O1` [CAPILLOBENZOFURANOL], for which the inhibition result in assay [1] and in assay [5] was “inactive” throughout. For the same molecule, the outcome in [2], in [3], in assay [4], in assay [6], in assay [7] and in assay [8] was inactive. Further, the outcome in [9] and in assay [10] was inactive. Further, the IC50 in [11] is 13.5 µM.

On to `CO[C@H](C(=O)[C@@H](O)[C@@H](C)O)[C@@H]1Cc2cc3cc(O[C@H]4C[C@@H](O[C@@H]5C[C@@H](O)[C@H](O)[C@@H](C)O5)[C@H](O)[C@@H](C)O4)c(C)c(O)c3c(O)c2C(=O)[C@H]1O[C@H]1C[C@@H](O[C@@H]2C[C@@H](O)[C@@H](O[C@@H]3C[C@](C)(O)[C@H](O)[C@@H](C)O3)[C@@H](C)O2)[C@H](O)[C@@H](C)O1` [PLICAMYCIN], for which the EC50 in assay [4] came to 0.06 µM; in [6] (HT-29, 48 h, read-out: ED50 (the source's name)), 0.07 µM; in [7] (A549, 48 h, read-out: ED50 (the source's name)) it was 0.07 µM.

In the case of `C/C(=C\CC[C@]1(C)C=Cc2cc(O)c(C)cc2O1)Cc1cc(C)co1` [CAPILLOBENZOPYRANOL], in assay [1], the inhibition result is “inactive”. In addition, the result in assay [2], in assay [3], in [6], in assay [7], in assay [8] and in [9] was inactive. Moreover, the result in [10] was inactive. Moreover, the EC50 in [4] amounted to 12.7 µM.

As to `CC1=CC(=O)C(C/C=C(\C)CC/C=C(\C)CC/C=C(\C)CC[C@H](O)C(C)(C)O)=CC1=O` [CAPILLOQUINONE], in [1], the inhibition entry is “inactive”. Besides, the outcome in [2], in assay [3], in assay [6], in assay [7], in assay [8] and in assay [9] was inactive. Also, the outcome in [10] was inactive. Besides, the EC50 in assay [4] is 9.8 µM.

As for `C/C(=C\Cc1cc(O)c(C)cc1O)CC/C=C(\C)Cc1cc(C)co1`, the inhibition entry in [1] is “inactive”. Further, the outcome in assay [2], in [3], in [4], in assay [6], in [7] and in [8] was inactive. Moreover, the result in [9] and in assay [10] was inactive. Further, the IC50 in assay [11] was determined as 15 µM.

Values taken from ChEMBL document CHEMBL1157060, “Antiviral and anti-inflammatory metabolites from the soft coral Sinularia capillosa” (J Nat Prod, 2010).
